Active and inactive are the calls of the source. No cut-off for these calls is given here.
Key:
A549 = assay: Antiproliferative activity against human A549 cells assessed as reduction in cell viability incubated for 72 hrs by MTT assay; assay type: functional, cell-based; settings: A549, 72 h
In short: (§1)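 Cells (ATCC) grown in DMEM with 10 FBS, penicillin/streptomycin, 2 mM glutamine, 37 °C, 5 CO2. 5000 cells/well seeded; after 24 h, freshly prepared dilutions at five concentrations (0.01–100 μM) added for 72 h. MTT read-out; absorbance converted to percentage growth by NIH formulas. Two experiments in quadruplicate; IC50 by linear regression.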

CFPAC-1 = assay: Antiproliferative activity against human CFPAC-1 cells assessed as reduction in cell viability incubated for 72 hrs by MTT assay; assay type: functional, cell-based; settings: Homo sapiens, CFPAC-1, 72 h; read-out: IC50; in short: as §1
HCT-116 = assay: Antiproliferative activity against human HCT116cells assessed as reduction in cell viability incubated for 72 hrs by MTT assay; assay type: functional, cell-based; settings: HCT-116, 72 h; in short: as §1
HeLa = assay: Antiproliferative activity against human HeLa cells assessed as reduction in cell viability incubated for 72 hrs by MTT assay; assay type: functional, cell-based; in short: as §1
HepG2 = assay: Antiproliferative activity against human HepG2 cells assessed as reduction in cell viability incubated for 72 hrs by MTT assay; assay type: functional, cell-based; settings: HepG2, 72 h; in short: as §1
MCF7 = assay: Antiproliferative activity against human MCF7 cells assessed as reduction in cell viability incubated for 72 hrs by MTT assay; assay type: functional, cell-based; settings: MCF7, 72 h; in short: as §1
SW-620 = assay: Antiproliferative activity against human SW620 cells assessed as reduction in cell viability incubated for 72 hrs by MTT assay; assay type: functional, cell-based; settings: SW-620, 72 h; in short: as §1
HFF = assay: Cytotoxicity against human HFF cells assessed as reduction in cell viability incubated for 72 hrs by MTT assay; assay type: cell-based; in short: as §1
Cytomegalovirus [1] = assay: Antiviral activity against Cytomegalovirus AD169 infected in human HELF cells assessed as reduction in virus-induced cytopathogenicity incubated for 7 days by Giemsa staining based microscopic analysis; assay type: functional, organism-based; settings: Human betaherpesvirus 5, AD169, HELF, 168 h
In short: (§2)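 Confluent HEL fibroblasts infected with CMV (Davis or AD-169) at 100 PFU/well for 2 h. Residual virus removed, then medium with graded compound concentrations added (duplicate). Incubated 7 days at 37 °C. Cytopathogenicity scored microscopically after ethanol fixation and Giemsa staining. EC50 read from plots of % cytopathogenicity versus concentration.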

Cytomegalovirus [2] = assay: Antiviral activity against Cytomegalovirus Davis infected in human HELF cells assessed as reduction in virus-induced cytopathogenicity incubated for 7 days by Giemsa staining based microscopic analysis; assay type: functional, organism-based; settings: Human betaherpesvirus 5, Davis, 168 h; in short: as §2
Human alphaherpesvirus 3 [3] = assay: Antiviral activity against thymidine kinase deficient Varicella zoster virus infected in human HELF cells assessed as reduction in virus-induced cytopathogenicity incubated for 7 days by Giemsa staining based microscopic analysis; assay type: functional, organism-based; settings: Human alphaherpesvirus 3, HELF, 168 h
Human alphaherpesvirus 3 [4] = assay: Antiviral activity against thymidine kinase positive Varicella zoster virus infected in human HELF cells assessed as reduction in virus-induced cytopathogenicity incubated for 7 days by Giemsa staining based microscopic analysis; assay type: functional, organism-based; settings: Human alphaherpesvirus 3, HELF, 168 h
[5] = Cytotoxicity against human HELF cells assessed as minimum cytotoxic concentration by observing alteration in cell morphology incubated for 3 days by microscopic analysis; assay type: cell-based; settings: for MCC at 72 h: HELF cells; for MCC: 72 h
In short: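 Read-out is the minimum cytotoxic concentration (MCC): the lowest compound concentration giving a microscopically detectable change in cell morphology. Measured on confluent human embryonic lung (HEL) fibroblast cultures exposed to a range of compound concentrations.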

Influenza A virus [6] = assay: Antiviral activity against Influenza A virus (A/Ned/378/05(H1N1)) infected in dog MDCK cells assessed as reduction in virus-induced cytopathogenicity incubated for 7 days by microscopic analysis; assay type: functional, organism-based
Influenza A virus H3N2 [7] = assay: Antiviral activity against Influenza A virus (A/HK/7/87(H3N2)) infected in dog MDCK cells assessed as reduction in virus-induced cytopathogenicity incubated for 7 days by microscopic analysis; assay type: functional, organism-based; settings: A/Hong Kong/7/1987(H3N2)
Influenza B virus [8] = assay: Antiviral activity against Influenza B virus (B/Ned/537/05) infected in dog MDCK cells assessed as reduction in virus-induced cytopathogenicity incubated for 7 days by microscopic analysis; assay type: functional, organism-based
Influenza A virus [9] = assay: Antiviral activity against Influenza A virus (A/Ned/378/05(H1N1)) infected in dog MDCK cells assessed as reduction in virus-induced cytopathogenicity incubated for 7 days by MTS assay; assay type: functional, organism-based
Influenza A virus H3N2 [10] = assay: Antiviral activity against Influenza A virus (A/HK/7/87(H3N2)) infected in dog MDCK cells assessed as reduction in virus-induced cytopathogenicity incubated for 7 days by MTS assay; assay type: functional, organism-based; settings: A/Hong Kong/7/1987(H3N2)
Influenza B virus [11] = assay: Antiviral activity against Influenza B virus (B/Ned/537/05) infected in dog MDCK cells assessed as reduction in virus-induced cytopathogenicity incubated for 7 days by MTS assay; assay type: functional, organism-based
Human alphaherpesvirus 1 [12] = assay: Antiviral activity against Herpes simplex virus 1 KOS infected in human HELF cells assessed as reduction in virus-induced cytopathogenicity incubated for 7 days by microscopic analysis; assay type: functional, organism-based; settings: strain KOS
Human alphaherpesvirus 2 = assay: Antiviral activity against Herpes simplex virus 2 G infected in human HELF cells assessed as reduction in virus-induced cytopathogenicity incubated for 7 days by microscopic analysis; assay type: functional, organism-based; settings: for EC50: Human alphaherpesvirus 2, G, 168 h
Human alphaherpesvirus 1 [13] = assay: Antiviral activity against Herpes simplex virus 1 TK-KOS-ACV infected in human HELF cells assessed as reduction in virus-induced cytopathogenicity incubated for 7 days by microscopic analysis; assay type: functional, organism-based; settings: for EC50: Human alphaherpesvirus 1, TK-KOS-ACV, 168 h
Human adenovirus 2 = assay: Antiviral activity against Human adenovirus 2 infected in human HELF cells assessed as reduction in virus-induced cytopathogenicity incubated for 7 days by microscopic analysis; assay type: functional, organism-based
Human coronavirus 229E = assay: Antiviral activity against Human coronavirus 229E infected in human HELF cells assessed as reduction in virus-induced cytopathogenicity incubated for 7 days by microscopic analysis; assay type: functional, organism-based
Coxsackievirus B4 = assay: Antiviral activity against Human coxsackievirus B4 infected in vero cells assessed as reduction in virus-induced cytopathogenicity incubated for 7 days by microscopic analysis; assay type: functional, organism-based
Reovirus sp. = assay: Antiviral activity against Reovirus infected in vero cells assessed as reduction in virus-induced cytopathogenicity incubated for 7 days by microscopic analysis; assay type: functional, organism-based
Sindbis virus = assay: Antiviral activity against Sindbis virus infected in vero cells assessed as reduction in virus-induced cytopathogenicity incubated for 7 days by microscopic analysis; assay type: functional, organism-based
[14] = Cytotoxicity against human HELF cells assessed as reduction in cell viability incubated for 3 days by coulter counter method; assay type: cell-based; settings: 72 h
In short: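 HEL cells seeded at 5 x 10^3/well and allowed to proliferate 24 h, then exposed to graded compound concentrations for 3 days at 37 °C. Cell number counted with a Coulter counter.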

Compound	IC50 (CFPAC-1) [µM]	IC50 (HCT-116) [µM]	IC50 (HeLa) [µM]	IC50 (HepG2) [µM]	IC50 (MCF7) [µM]	IC50 (SW-620) [µM]	IC50 (HFF) [µM]	EC50 (Cytomegalovirus [1]) [µM]	EC50 (Cytomegalovirus [2]) [µM]	EC50 (Human alphaherpesvirus 3 [3]) [µM]	EC50 (Human alphaherpesvirus 3 [4]) [µM]	MCC at 72 h [5] [µM]	Activity (Influenza A virus [6])	Activity (Influenza A virus H3N2 [7])	Activity (Influenza B virus [8])	Activity (Influenza A virus [9])	Activity (Influenza A virus H3N2 [10])	Activity (Influenza B virus [11])	Activity (Human alphaherpesvirus 1 [12])	Activity (Human alphaherpesvirus 2)	further results
O=C1O[C@H]([C@@H](O)Cn2cc(C3CC3)nn2)C(OCc2ccccc2)=C1OCc1ccccc1	47.7	30.4	26.5	38.1	25.9	54.2	24.3	44.7	> 20	> 100	> 100	100	inactive	inactive	inactive	inactive	inactive	inactive	inactive	inactive	IC50 (A549): 43.9 µM; Activity (Human alphaherpesvirus 1 [13]): inactive; Activity (Human adenovirus 2): inactive; Activity (Human coronavirus 229E): inactive; Activity (Coxsackievirus B4): inactive; Activity (Reovirus sp.): inactive; Activity (Sindbis virus): inactive
Nc1nc2c(ncn2COCCO)c(=O)[nH]1 [ACYCLOVIR]																					MCC [5]: 250 to 440 µM; CC50 [14]: > 440 µM; EC50 (Human alphaherpesvirus 2): 2 µM; EC50 (Human alphaherpesvirus 1 [13]): 17 µM; EC50 (Human adenovirus 2; Human mastadenovirus C, 168 h): 5.8 µM
O=C1O/C(=C\Cn2cc(-c3ccc(Br)cc3)nn2)C(OCc2ccccc2)=C1OCc1ccccc1	> 100	> 100	24.3	> 100	> 100	> 100	> 100	> 100	8.94	> 100	44.7	> 100	inactive	inactive	inactive	inactive	inactive	inactive	inactive	inactive	IC50 (A549): > 100 µM; CC50 [14]: > 100 µM; Activity (Human alphaherpesvirus 1 [13]): inactive; Activity (Human adenovirus 2): inactive; Activity (Human coronavirus 229E): inactive; Activity (Coxsackievirus B4): inactive; Activity (Reovirus sp.): inactive; Activity (Sindbis virus): inactive
O=C1O/C(=C\Cn2cc(CCO)nn2)C(OCc2ccccc2)=C1OCc1ccccc1	43.4	27.9	27.9	39	37.2	41.9	25.6	> 100	> 100	78.1	> 100	> 100	inactive	inactive	inactive	inactive	inactive	inactive	inactive	inactive	IC50 (A549): > 100 µM; Activity (Human alphaherpesvirus 1 [13]): inactive; Activity (Human adenovirus 2): inactive; Activity (Human coronavirus 229E): inactive; Activity (Coxsackievirus B4): inactive; Activity (Reovirus sp.): inactive; Activity (Sindbis virus): inactive
Nc1nc(O)c2ncn(COC(CO)CO)c2n1 [GANCICLOVIR]								3.15	2.3			> 350									CC50 [14]: > 350 µM; EC50 (Human alphaherpesvirus 2): 0.3 µM
CC(C)(C)c1cn(C[C@H](O)[C@H]2OC(=O)C(OCc3ccccc3)=C2OCc2ccccc2)nn1	54.9	28.3	18.3	29.2	0.73	35.8	13.3	44.7	> 20	> 20	48.9	100	inactive	inactive	inactive	inactive	inactive	inactive	inactive	inactive	IC50 (A549): 34 µM; Activity (Human alphaherpesvirus 1 [13]): inactive; Activity (Human adenovirus 2): inactive; Activity (Human coronavirus 229E): inactive; Activity (Coxsackievirus B4): inactive; Activity (Reovirus sp.): inactive; Activity (Sindbis virus): inactive
CCCCc1cn(C[C@H](O)[C@H]2OC(=O)C(OCc3ccccc3)=C2OCc2ccccc2)nn1	73.2	10.4	18.1	32.8	7.91	47.5	26.3	> 20	> 4	> 20	7.31	20	inactive	inactive	inactive	inactive	inactive	inactive	inactive	inactive	IC50 (A549): 28.6 µM; Activity (Human alphaherpesvirus 1 [13]): inactive; Activity (Human adenovirus 2): inactive; Activity (Human coronavirus 229E): inactive; Activity (Coxsackievirus B4): inactive; Activity (Reovirus sp.): inactive; Activity (Sindbis virus): inactive
C[Si](C)(C)c1cn(C[C@H](O)[C@H]2OC(=O)C(OCc3ccccc3)=C2OCc2ccccc2)nn1	52.6	31.8	22.3	24.1	12.1	56	20	> 100	12.1	> 20	> 20	100	inactive	inactive	inactive	inactive	inactive	inactive	inactive	inactive	CC50 [14]: 22.3 µM; Activity (Human alphaherpesvirus 1 [13]): inactive; Activity (Human adenovirus 2): inactive; Activity (Human coronavirus 229E): inactive; Activity (Coxsackievirus B4): inactive; Activity (Reovirus sp.): inactive; Activity (Sindbis virus): inactive
O=c1[nH]c(=O)n([C@H]2C[C@H](O)[C@@H](CO)O2)cc1/C=C/Br [BRIVUDINE]										0.0066	18.4										MCC [5]: 250 to 300 µM; CC50 [14]: 179 µM; EC50 (Human alphaherpesvirus 2): > 250 µM
Nc1ccn(C[C@@H](CO)OCP(=O)(O)O)c(=O)n1 [CIDOFOVIR]								0.43	0.65												MCC [5]: 250 to 300 µM; CC50 [14]: 214 µM; EC50 (Human alphaherpesvirus 2): 5.3 µM; EC50 (Human alphaherpesvirus 1 [13]): 4.5 µM

From ChEMBL document CHEMBL4406859, “Antitumor and antiviral activities of 4-substituted 1,2,3-triazolyl-2,3-dibenzyl-L-ascorbic acid derivatives” (Eur J Med Chem, 2019)
